Laboratory results as given in ChEMBL document CHEMBL5724801, “EUbOPEN Chemogenomics Library - Multiplex” (2024).
Values joined by “and” are separate entries in the source; they are usually repeats but may differ in a detail not shown here. Identical values can stand only once.

Test system: HEK-293T
Experiment: Multiplex assay against HEK293T
Type: toxicity, cell-based
Conditions: human
In short: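 Hoechst33342, BioTracker Green Microtubule Cytoskeleton Dye, MitoTracker Red and Annexin V Alexa Fluor 680 were added to live cells at seeding, and imaging on a CQ1 microscope at 37°C and 5% CO2 followed compound addition. Gating by CellPathfinder machine learning separated cells into Hoechst high-intensity objects or normal cells, then normal cells into healthy, pyknosed or fragmented nuclei, then pyknosed cells into mitotic or apoptotic. Per cents of healthy-nucleus cells are reported for the tubulin, mitochondrial-mass and membrane-permeability phenotypes.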

[1] = 12 h, 1 µM, compound concentration 1 uM
[2] = 12 h, 10 µM, compound concentration 10 uM
[3] = 24 h, 1 µM, compound concentration 1 uM
[4] = 24 h, 10 µM, compound concentration 10 uM
[5] = 48 h, 1 µM, compound concentration 1 uM
[6] = 48 h, 10 µM, compound concentration 10 uM

O=c1nc2[nH]c3ccccc3nc-2c(=O)[nH]1 [ALLOXAZINE]
Population Apoptotic (%) [1]: 27% and 44% | Population Fragmented Nuclei (%) [1]: 8% and 4% | Population Healthy Nuclei (%) [1]: 77% and 79% | Population Hoechst High Intensity Objects (%) [1]: 8% and 7% | Population Membrane Permeable-Phenotype (%) [1]: 0% | Population Mitochondria Different-Phenotype (%) [1]: 44% and 66% | Population Mitotic Cells (%) [1]: 72% and 55% | Population Normal (%) [1]: 91% and 92% | Population Pyknosed Nuclei (%) [1]: 13% and 15% | Population Tubulin-Different-Phenotype (%) [1]: 33% and 25% | Total Cell Count [1]: 377 and 345 | Population Apoptotic (%) [2]: 40% and 60% | Population Fragmented Nuclei (%) [2]: 10% and 8% | Population Healthy Nuclei (%) [2]: 71% and 70% | Population Hoechst High Intensity Objects (%) [2]: 5% and 15% | Population Membrane Permeable-Phenotype (%) [2]: 0% | Population Mitochondria Different-Phenotype (%) [2]: 53% and 67% | Population Mitotic Cells (%) [2]: 59% and 40% | Population Normal (%) [2]: 94% and 84% | Population Pyknosed Nuclei (%) [2]: 18% and 20% | Population Tubulin-Different-Phenotype (%) [2]: 31% and 20% | Total Cell Count [2]: 362 and 323 | Population Apoptotic (%) [3]: 22% and 33% | Population Fragmented Nuclei (%) [3]: 10% and 7% | Population Healthy Nuclei (%) [3]: 76% and 83% | Population Hoechst High Intensity Objects (%) [3]: 4% and 7% | Population Membrane Permeable-Phenotype (%) [3]: 0% | Population Mitochondria Different-Phenotype (%) [3]: 24% and 41% | Population Mitotic Cells (%) [3]: 77% and 66% | Population Normal (%) [3]: 95% and 92% | Population Pyknosed Nuclei (%) [3]: 12% and 8% | Population Tubulin-Different-Phenotype (%) [3]: 19% and 12% | Total Cell Count [3]: 504 and 391 | Population Apoptotic (%) [4]: 27% and 50% | Population Fragmented Nuclei (%) [4]: 9% | Population Healthy Nuclei (%) [4]: 77% and 72% | Population Hoechst High Intensity Objects (%) [4]: 6% and 15% | Population Membrane Permeable-Phenotype (%) [4]: 0% | Population Mitochondria Different-Phenotype (%) [4]: 34% and 48% | Population Mitotic Cells (%) [4]: 72% and 50% | Population Normal (%) [4]: 93% and 84% | Population Pyknosed Nuclei (%) [4]: 12% and 17% | Population Tubulin-Different-Phenotype (%) [4]: 21% and 16% | Total Cell Count [4]: 491 and 371 | Population Apoptotic (%) [5]: 32% and 27% | Population Fragmented Nuclei (%) [5]: 14% and 11% | Population Healthy Nuclei (%) [5]: 77% and 82% | Population Hoechst High Intensity Objects (%) [5]: 3% and 4% | Population Membrane Permeable-Phenotype (%) [5]: 1% and 0% | Population Mitochondria Different-Phenotype (%) [5]: 18% and 26% | Population Mitotic Cells (%) [5]: 67% and 72% | Population Normal (%) [5]: 96% and 95% | Population Pyknosed Nuclei (%) [5]: 8% and 6% | Population Tubulin-Different-Phenotype (%) [5]: 13% and 12% | Total Cell Count [5]: 773 and 636 | Population Apoptotic (%) [6]: 29% and 48% | Population Fragmented Nuclei (%) [6]: 15% and 14% | Population Healthy Nuclei (%) [6]: 76% and 78% | Population Hoechst High Intensity Objects (%) [6]: 3% and 4% | Population Membrane Permeable-Phenotype (%) [6]: 0% | Population Mitochondria Different-Phenotype (%) [6]: 17% and 28% | Population Mitotic Cells (%) [6]: 70% and 51% | Population Normal (%) [6]: 96% and 95% | Population Pyknosed Nuclei (%) [6]: 7% and 6% | Population Tubulin-Different-Phenotype (%) [6]: 11% and 14% | Total Cell Count [6]: 700 and 531

CCCCC[C@H](O)/C=C/[C@H]1[C@H](O)CC(=O)[C@@H]1CCCCCCC(=O)O [ALPROSTADIL]
Population Apoptotic (%) [1]: 35% and 50% | Population Fragmented Nuclei (%) [1]: 7% and 6% | Population Healthy Nuclei (%) [1]: 79% and 80% | Population Hoechst High Intensity Objects (%) [1]: 7% and 6% | Population Membrane Permeable-Phenotype (%) [1]: 0% | Population Mitochondria Different-Phenotype (%) [1]: 42% and 55% | Population Mitotic Cells (%) [1]: 64% and 49% | Population Normal (%) [1]: 92% and 93% | Population Pyknosed Nuclei (%) [1]: 13% | Population Tubulin-Different-Phenotype (%) [1]: 28% and 18% | Total Cell Count [1]: 471 and 392 | Population Apoptotic (%) [2]: 33% | Population Fragmented Nuclei (%) [2]: 7% | Population Healthy Nuclei (%) [2]: 78% and 75% | Population Hoechst High Intensity Objects (%) [2]: 6% and 9% | Population Membrane Permeable-Phenotype (%) [2]: 1% and 0% | Population Mitochondria Different-Phenotype (%) [2]: 48% and 64% | Population Mitotic Cells (%) [2]: 66% | Population Normal (%) [2]: 93% and 90% | Population Pyknosed Nuclei (%) [2]: 14% and 17% | Population Tubulin-Different-Phenotype (%) [2]: 33% and 30% | Total Cell Count [2]: 318 and 309 | Population Apoptotic (%) [3]: 35% and 34% | Population Fragmented Nuclei (%) [3]: 9% and 6% | Population Healthy Nuclei (%) [3]: 79% and 85% | Population Hoechst High Intensity Objects (%) [3]: 3% and 4% | Population Membrane Permeable-Phenotype (%) [3]: 1% and 0% | Population Mitochondria Different-Phenotype (%) [3]: 22% and 35% | Population Mitotic Cells (%) [3]: 64% and 65% | Population Normal (%) [3]: 96% and 95% | Population Pyknosed Nuclei (%) [3]: 10% and 8% | Population Tubulin-Different-Phenotype (%) [3]: 15% and 14% | Total Cell Count [3]: 605 and 526 | Population Apoptotic (%) [4]: 32% and 36% | Population Fragmented Nuclei (%) [4]: 11% and 7% | Population Healthy Nuclei (%) [4]: 76% and 79% | Population Hoechst High Intensity Objects (%) [4]: 2% and 8% | Population Membrane Permeable-Phenotype (%) [4]: 0% | Population Mitochondria Different-Phenotype (%) [4]: 26% and 50% | Population Mitotic Cells (%) [4]: 67% and 63% | Population Normal (%) [4]: 97% and 91% | Population Pyknosed Nuclei (%) [4]: 12% | Population Tubulin-Different-Phenotype (%) [4]: 23% and 22% | Total Cell Count [4]: 439 and 345 | Population Apoptotic (%) [5]: 32% and 13% | Population Fragmented Nuclei (%) [5]: 13% and 16% | Population Healthy Nuclei (%) [5]: 79% and 77% | Population Hoechst High Intensity Objects (%) [5]: 2% and 3% | Population Membrane Permeable-Phenotype (%) [5]: 2% and 0% | Population Mitochondria Different-Phenotype (%) [5]: 12% and 21% | Population Mitotic Cells (%) [5]: 67% and 86% | Population Normal (%) [5]: 97% and 96% | Population Pyknosed Nuclei (%) [5]: 7% and 6% | Population Tubulin-Different-Phenotype (%) [5]: 11% and 12% | Total Cell Count [5]: 1005 and 714 | Population Apoptotic (%) [6]: 25% and 20% | Population Fragmented Nuclei (%) [6]: 15% and 14% | Population Healthy Nuclei (%) [6]: 76% and 79% | Population Hoechst High Intensity Objects (%) [6]: 2% | Population Membrane Permeable-Phenotype (%) [6]: 1% and 0% | Population Mitochondria Different-Phenotype (%) [6]: 17% and 30% | Population Mitotic Cells (%) [6]: 75% and 80% | Population Normal (%) [6]: 97% | Population Pyknosed Nuclei (%) [6]: 7% and 6% | Population Tubulin-Different-Phenotype (%) [6]: 15% and 14% | Total Cell Count [6]: 685 and 537
